Published values from different studies.
IGF1R: Insulin-like growth factor 1 receptor (IGF1R, Homo sapiens, UniProt P08069)

| Compound | target | observed | action | method | concentration | quantity | value |
| --- | --- | --- | --- | --- | --- | --- | --- |
| CNCc1ccc(-c2cc(-c3nc(-c4ccc(S(=O)(=O)C(C)C)cc4)cnc3N)on2)cc1 | IGF1R | enzyme activity | inhibitor |  | 2 µM | inhibition | 2% |
| Cc1nccc(COC(=O)N2C[C@@H]3[C@@H](CNC(=O)c4ccc5[nH]nnc5c4)[C@@H]3C2)n1 | IGF1R | cell-free assay |  | competition with immobilised ligand | 1 µM | remaining binding | 93% |
| COc1cc(/C=C/C(=O)CC(=O)/C=C/c2ccc(O)c(OC)c2)ccc1O | IGF1R | enzyme activity | inhibitor |  | 1 µM | activity vs control | 99% |
| O=C1NC(=O)c2cc(Nc3ccc(F)cc3)c(Nc3ccc(F)cc3)cc21 | IGF1R | cell-free assay |  |  | 0.5 µM | remaining signal | 102% |
| CNc1cccc2cc(C(=O)Nc3ccc(C(=O)O)cc3)c(=O)[nH]c12 | IGF1R | enzyme activity | inhibitor |  | 10 µM | inhibition | 5.2% |
| Cc1ccc(NC(=O)c2ccc(C)c(C(F)(F)F)c2)cc1C#Cc1nn(C2CCC(O)CC2)c2ncnc(N)c12 (stereo not drawn) | IGF1R | cell-free assay |  |  | 10 µM | remaining signal | 66% |
| CS(=O)(=O)Nc1cccc(-c2csc(NC(=O)CSc3nc4nccnc4c(=O)n3CCc3ccccc3)n2)c1 | IGF1R | enzyme activity | inhibitor |  | 10 µM | inhibition | 5% |
| COc1ccc(Cl)cc1NC(=O)Nc1cc(C)nc2ccccc12 | IGF1R | cell-free assay |  |  | 0.5 µM | remaining signal | 94.9% |
| COc1cc2ncnc(Nc3ccc(Oc4ccccc4)c(C)c3C)c2cc1OC | IGF1R | enzyme activity | inhibitor |  | 1 µM | inhibition | 2% |
| CN1CC(Oc2cnc(C#N)cc2-c2ccn3nc(NC(=O)C4CC4)cc3c2)C1 | Insulin-like growth factor 1 receptor, phosphorylated (IGF1R, Homo sapiens, UniProt P08069) | enzyme activity | inhibitor |  | 1 µM | inhibition | -13% |
| O=C(NCc1ncc(C(F)(F)F)cc1Cl)c1ccc2c(c1)C1(CCS(=O)(=O)CC1)[C@@H](C1CC1)N2S(=O)(=O)c1ccc(F)cc1 | IGF1R | cell-free assay |  | competition with immobilised ligand | 1 µM | remaining binding | 88% |
| CCN(CC)CCNC(=O)c1c(C)[nH]c(/C=C2\C(=O)Nc3ccc(F)cc32)c1C | IGF1R | enzyme activity | inhibitor |  | 10 µM | inhibition | 81% |
| COc1cc(Nc2c(C#N)cnc3cc(OCCCN4CCN(C)CC4)c(OC)cc23)c(Cl)cc1Cl | IGF1R | cell-free assay |  |  | 0.5 µM | remaining signal | 91.5% |
| CN(C)C(=O)Cn1cc(-c2nc(C3(c4ccc(-c5cnc(N)nc5)cc4)CC3)no2)cn1 | IGF1R | cell-free assay |  | competition with immobilised ligand | 1 µM | remaining binding | 85% |
| Cc1cc(NC(=O)c2cccc3cc(-c4cccc5[nH]nc(N)c45)ccc23)ccc1F | IGF1R | enzyme activity | inhibitor |  | 0.1 µM | activity vs control | 143% |
| C[C@@H](c1cccc(C#N)c1)n1cc(Cl)cc(C(N)=O)c1=N | IGF1R | cell-free assay |  | competition with immobilised ligand | 1 µM | remaining binding | 96% |
| CC/C(=N\NC(=O)NCc1cccc(O)c1)c1ccc(O)c(C)c1O | IGF1R | enzyme activity | inhibitor |  | 0.1 µM | inhibition | 3% |
| Nc1c(C(=O)NCc2ccc(C(=O)NCCCC3CCCCC3)cc2)cnn1-c1ccccc1 | IGF1R | cell-free assay |  | competition with immobilised ligand | 0.1 µM | remaining binding | 98% |
| C=CC(=O)Nc1cc(Nc2nccc(Nc3cc(Cl)c(F)cc3C(C)(C)O)n2)c(OC)cc1N1CC[C@@H](N(C)C)C1 | IGF1R | enzyme activity | inhibitor |  | 1 µM | inhibition | 35% |
| CN(C(=O)c1ccccc1)c1cc(N(C)c2ccc3c(c2)CCc2ccc(C(=O)NCCN4CCOCC4)cc2C3=O)ccc1F | IGF1R | cell-free assay |  | competition with immobilised ligand | 1 µM | remaining binding | 90% |
| Cc1ccc(C(=O)NCc2ccsc2)cc1C#Cc1cn(C(C)C)c2ncnc(N)c12 | IGF1R | enzyme activity | inhibitor |  | 1 µM | activity vs control | 75% |
